Test results taken from ChEMBL document CHEMBL1158460, “Heterobiaryl human immunodeficiency virus entry inhibitors” (J Med Chem, 2009).

Experiments:
[1] = Inhibition of HIV1 3B recombinant gp120/sCD4 binding interaction by ELISA
How it was run: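 Competitive ELISA of soluble CD4 binding to gp120 from HIV IIIB. Bound CD4 was detected with an anti-CD4 monoclonal antibody, then a peroxidase-labelled anti-mouse antibody. The read-out was the 50% inhibitory dose.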

[2] = Cytotoxicity against human U87 cells coexpressing CD4, CxCR4 receptors after 72 hrs; assay type: cell-based, U-87MG ATCC; conditions: U87 cells coexpressing CD4 and CXCR4 receptors
[3] = test system: Human immunodeficiency virus 1; test: Antiviral activity against HIV1 expressed in 293T cells assessed as protection against viral M33 envelope infection in human U87 cells coexpressing CD4, CCR5 receptors after 72 hrs by luciferase reporter gene pseudoviral assay; assay type: functional, organism-based; conditions: Human immunodeficiency virus 1, HEK-293T
How it was run: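 Pseudovirions carry an R5-using envelope cloned from a primary virus isolate. Anti-HIV-1 activity was taken as the 50% inhibitory dose against these pseudovirions.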

[4] = test system: Human immunodeficiency virus; test: Antiviral activity against HIV isolate 584.000 060 by replication assay; assay type: functional, organism-based; conditions: Human immunodeficiency virus 1, isolate 584.000 060
[5] = test system: Human immunodeficiency virus; test: Antiviral activity against HIV isolate 584.000 031 by replication assay; assay type: functional, organism-based; conditions: Human immunodeficiency virus 1, isolate 584.000 031
[6] = test system: Human immunodeficiency virus; test: Antiviral activity against HIV isolate 584.000 030 by replication assay; assay type: functional, organism-based; conditions: Human immunodeficiency virus 1, isolate 584.000 030
[7] = test system: Human immunodeficiency virus; test: Antiviral activity against HIV isolate 584.000 058 by replication assay; assay type: functional, organism-based; conditions: Human immunodeficiency virus 1, isolate 584.000 058
[8] = test system: Human immunodeficiency virus; test: Antiviral activity against HIV isolate 589.000 033 by replication assay; assay type: functional, organism-based; conditions: Human immunodeficiency virus 1, isolate 589.000 033
[9] = test system: Human immunodeficiency virus; test: Antiviral activity against HIV isolate 584.000 066 by replication assay; assay type: functional, organism-based; conditions: Human immunodeficiency virus 1, isolate 584.000 066
[10] = test system: Human immunodeficiency virus; test: Antiviral activity against HIV isolate 584.000.098 by replication assay; assay type: functional, organism-based; conditions: Human immunodeficiency virus 1, isolate 584.000.098
[11] = test system: Human immunodeficiency virus; test: Antiviral activity against HIV isolate 584.000 227 by replication assay; assay type: functional, organism-based; conditions: Human immunodeficiency virus 1, isolate 584.000 227
[12] = test system: Human immunodeficiency virus; test: Antiviral activity against HIV isolate 584.000 220 by replication assay; assay type: functional, organism-based; conditions: Human immunodeficiency virus 1, isolate 584.000 220
[13] = test system: Human immunodeficiency virus; test: Antiviral activity against HIV isolate 584.000 017 by replication assay; assay type: functional, organism-based; conditions: Human immunodeficiency virus 1, isolate 584.000 017
[14] = test system: Human immunodeficiency virus; test: Antiviral activity against HIV isolate 584.000 054 by replication assay; assay type: functional, organism-based; conditions: Human immunodeficiency virus 1, isolate 584.000 054
[15] = test system: Human immunodeficiency virus; test: Antiviral activity against HIV isolate 584.000 063 by replication assay; assay type: functional, organism-based; conditions: Human immunodeficiency virus 1, isolate 584.000 063

Compound | IC50 [1] [nM] | IC50 [3] [nM] | CC50 at 72 h [2] [nM] | further results
C[C@@H]1CN(C(=O)c2ccccc2)CCN1S(=O)(=O)c1ccc(-c2cnco2)s1 |  | 1200 | > 40000 | 
C[C@@H]1CN(C(=O)c2ccccc2)CCN1C(=O)C(=O)c1ccc(-c2ccsc2)cc1 |  | 540 | > 40000 | 
CC1CN(C(=O)c2ccccc2)CCN1C(=O)C(=O)c1ccc(-c2ccn(C)n2)cc1 (racemic) |  | 1800 | > 40000 | 
C[C@@H]1CN(C(=O)c2ccccc2)CCN1C(=O)C(=O)c1ccc(-c2cccs2)cc1 |  | 440 | > 40000 | 
Cc1cc(-c2cc[nH]n2)ccc1C(=O)C(=O)N1CCN(C(=O)c2ccccc2)C[C@H]1C | > 10000 | 1100 | > 40000 | 
C[C@@H]1CN(C(=O)c2ccccc2)CCN1C(=O)C(=O)c1ccc(-c2cc[nH]n2)nc1 | > 10000 | 1000 | > 40000 | 
CC(=O)c1ccc(-c2ccc(C(=O)C(=O)N3CCN(C(=O)c4ccccc4)C[C@H]3C)cc2)s1 |  | 1600 | > 40000 | 
Cc1ccc(-c2ccc(C(=O)C(=O)N3CCN(C(=O)c4ccccc4)C[C@H]3C)cc2)o1 | > 10000 | 2800 | > 40000 | 
C[C@@H]1CN(C(=O)c2ccccc2)CCN1C(=O)C(=O)c1ccc(-c2nccs2)cc1 | > 10000 | 630 | > 40000 | 
CC(=O)c1cc(-c2ccc(C(=O)C(=O)N3CCN(C(=O)c4ccccc4)CC3C)cc2)cs1 (racemic) |  | 910 | > 40000 | 
C[C@@H]1CN(C(=O)c2ccccc2)CCN1C(=O)C(=O)c1ccc(-c2ccccn2)s1 |  | 13000 | > 40000 | 
C[C@@H]1CN(C(=O)c2ccccc2)CCN1C(=O)C(=O)c1ccc(N2CCOC2=O)cc1 | > 10000 | 12000 | > 40000 | 
CC1CN(C(=O)c2ccccc2)CCN1C(=O)C(=O)c1ccc(-c2cc(N)ncn2)cc1 (racemic) |  | 1400 | > 40000 | 
C[C@@H]1CN(C(=O)c2ccccc2)CCN1C(=O)C(=O)c1ccc(-c2cscn2)cc1 |  | 420 | > 40000 | 
C[C@@H]1CN(C(=O)c2ccccc2)CCN1C(=O)C(=O)c1ccc(-c2ccncc2)cc1 |  | 2500 | > 40000 | 
C[C@@H]1CN(C(=O)c2ccccc2)CCN1C(=O)C(=O)c1ccc(-c2ncccc2F)cc1 |  | 2000 | > 40000 | 
COc1cc(C(=O)C(=O)N2CCN(C(=O)c3ccccc3)C[C@H]2C)ccc1-c1cc(C)no1 | > 10000 | 830 | > 40000 | 
Cc1nc(-c2ccc(C(=O)C(=O)N3CCN(C(=O)c4ccccc4)C[C@H]3C)cc2)cs1 |  | 5400 | > 40000 | 
CNc1cc(-c2cc[nH]n2)ccc1C(=O)C(=O)N1CCN(C(=O)c2ccccc2)C[C@H]1C |  | > 10000 | > 40000 | 
CC1CN(C(=O)c2ccccc2)CCN1C(=O)C(=O)c1ccc(-n2nccn2)cc1 (racemic) | 6200 | 870 | > 40000 | 
C[C@@H]1CN(C(=O)c2ccccc2)CCN1C(=O)C(=O)c1ccc(N2CCCC2)cc1 | > 10000 | 6700 | > 40000 | 
C[C@@H]1CN(C(=O)c2ccccc2)CCN1C(=O)C(=O)c1cccc(-c2ccccn2)c1 |  | 23000 | > 40000 | 
C[C@@H]1CN(C(=O)c2ccccc2)CCN1S(=O)(=O)c1ccc(-c2ccccn2)s1 |  | 5400 | > 40000 | 
C[C@@H]1CN(C(=O)c2ccccc2)CCN1C(=O)C(=O)c1ccc(-n2cccn2)cc1 | > 7500 | 1200 | > 40000 | 
CC1CN(C(=O)c2ccccc2)CCN1C(=O)C(=O)c1ccc(-n2cncn2)cc1 (racemic) | > 10000 | 940 | > 40000 | 
Cc1cc(-c2ccc(C(=O)C(=O)N3CCN(C(=O)c4ccccc4)C[C@H]3C)c(O)c2)on1 | > 10000 | 7300 | > 40000 | 
C[C@@H]1CN(C(=O)c2ccccc2)CCN1C(=O)C(=O)c1ccc(-c2cc[nH]n2)cc1O | > 10000 | 2200 | > 40000 | 

Compounds with a lower IC50 [3], results first:

IC50 [1] [nM] | IC50 [3] [nM] | Compound | CC50 at 72 h [2] [nM] | further results
680 | 35 | Cc1cc(C(=O)C(=O)N2CCN(C(=O)c3ccccc3)C[C@H]2C)ccc1-c1cc[nH]n1 | > 40000 | 
1100 | 46 | C[C@@H]1CN(C(=O)c2ccccc2)CCN1C(=O)C(=O)c1ccc(-c2cc[nH]n2)cc1F | > 40000 | 
236 | < 5 | C[C@@H]1CN(C(=O)c2ccccc2)CCN1C(=O)C(=O)c1ccc(-c2cnco2)c(Cl)c1 | > 40000 | 
> 10000 | 330 | Cc1cc(-c2ccc(C(=O)C(=O)N3CCN(C(=O)c4ccccc4)C[C@H]3C)cc2)on1 | > 40000 | 
> 10000 | 130 | Cc1cc(-c2ccc(C(=O)C(=O)N3CCN(C(=O)c4ccccc4)C[C@H]3C)cc2F)on1 | > 40000 | 
2400 | 160 | CC1CN(C(=O)c2ccccc2)CCN1C(=O)C(=O)c1ccc(-c2cc[nH]n2)cc1 (racemic) | > 40000 | 
 | 110 | CC1CN(C(=O)c2ccccc2)CCN1C(=O)C(=O)c1ccc(-c2cnn(C)c2)cc1 (racemic) | > 40000 | 
 | 320 | C[C@@H]1CN(C(=O)c2ccccc2)CCN1C(=O)C(=O)c1ccc(-c2cncs2)cc1 | > 40000 | 
4600 | 250 | C[C@@H]1CN(C(=O)c2ccccc2)CCN1C(=O)C(=O)c1ccc(-c2ccn[nH]2)cc1Cl | > 40000 | 
780 | 50 | COc1cc(C(=O)C(=O)N2CCN(C(=O)c3ccccc3)C[C@H]2C)ccc1-c1cnco1 | > 40000 | 
930 | 8 | COc1ccnc2[nH]cc(C(=O)C(=O)N3CCN(C(=O)c4ccccc4)C[C@H]3C)c12 | > 40000 | IC50 [4]: 24 nM; IC50 [5]: 8020 nM; IC50 [6]: 29 nM; IC50 [7]: 38 nM; IC50 [8]: 27 nM; IC50 [9]: 190 nM; IC50 [10]: 394 nM; IC50 [11]: 423 nM; IC50 [12]: 5 nM; IC50 [13]: > 10000 nM; IC50 [14]: 5530 nM; IC50 [15]: 46 nM
5900 | 78 | C[C@@H]1CN(C(=O)c2ccccc2)CCN1C(=O)C(=O)c1ccc(-c2cc[nH]n2)cc1N | > 40000 | 
 | 250 | C[C@@H]1CN(C(=O)c2ccccc2)CCN1C(=O)C(=O)c1ccc(-c2cnco2)cc1 | > 40000 | 
560 | < 5 | COc1cc(-c2ccn[nH]2)ccc1C(=O)C(=O)N1CCN(C(=O)c2ccccc2)C[C@H]1C | > 40000 | 
215 | 7 | COc1cnc(-n2ccnn2)c2[nH]cc(S(=O)(=O)N3CCN(C(=O)c4ccccc4)C[C@H]3C)c12 | > 40000 | 
2500 | 56 | COc1cc(C(=O)C(=O)N2CCN(C(=O)c3ccccc3)C[C@H]2C)ccc1-c1cc[nH]n1 | > 40000 | 
